Measured values of several laboratories.
Lines come from different studies, so protocols differ.
Sample: plasma

The Cmax of `Cc1ccc(C(=O)Nc2ccc(CN3CCN(C)CC3)c(C(F)(F)F)c2)cc1C#Cc1cnc2[nH]ncc2c1` is reported as 5.02 ng/mL (human; oral; 20 mg; single dose, fed, healthy volunteers).
`Cn1cc(Nc2nc(N)nc(-c3cccc(-n4ccc5cc(C6CC6)cc(F)c5c4=O)c3CO)n2)cn1` has a Cmax of 28.6 ng/mL (human; oral; 5 mg; single dose, fasted, suspension).
With `C[C@H](O)C(=O)C1=Nc2c(nc(N)[nH]c2=O)NC1` the Cmax was 1.51 ng/mL (human; oral; 20 mg/kg; single dose, healthy volunteers).
`COc1ccc([C@@H](O)c2cc(-c3ncnc4cc(N5CCOCC5)ccc34)c(F)cc2Cl)nn1` has a Cmax of 854 ng/mL (human; oral; 200 mg; single dose, patients).
`CNC(=O)n1ccc2cc(Oc3ccnc(NC(=O)c4ccc(C5CCN(CCO)CC5)cc4)c3)c(OCCOC)cc21` gave a Cmax of 6.81 ng/mL (human; oral; 35 mg; single dose, fed, healthy volunteers).
With `Cl.[2H]C([2H])([2H])CC(=O)c1cnc(NC(=O)C2CC2)cc1Nc1cccc(-c2ncn(C([2H])([2H])[2H])n2)c1OC` the Cmax was 132 ng/mL (human; oral; 20 mg; multiple doses, once daily, fasted).
For `NS(=O)(=O)OC[C@@H]1C[C@@H](n2ccc3c(N[C@H]4CCc5ccccc54)ncnc32)C[C@@H]1O`, the Cmax was 127 ng/mL (human; intravenous; 15 mg/m²; patients).
For `CN1CC[C@@H](c2c(O)cc(O)c3c(=O)cc(-c4ccc(C(F)(F)F)cc4Cl)oc23)[C@@H]1CO`, the Cmax was 245 ng/mL (human; oral; 150 mg; patients).
`CC(=O)N[C@H]1CC[C@H](NC(=O)CN2CCN(c3nncc(-c4ccc(C)cc4)n3)CC2)CC1` gave a Cmax of 1550 ng/mL (female human; oral; 100 mg; single dose, fasted).
`N[C@@H]1c2cccnc2[C@H](OC(=O)N2CCC(n3c(=O)[nH]c4ncccc43)CC2)CC[C@H]1c1cccc(F)c1F` gave a Cmax of 923 ng/mL (human; oral; 75 mg; single dose).
With `CC(C)n1c(Nc2cccnc2)nc2cnc(Nc3ccc(N4CCN(C)CC4)cc3)nc21` the Cmax was 45.7 ng/mL (male human; oral; 100 mg; single dose).
